Assays:
A549 [1] = test: Antiproliferative activity against human A549 cells after 72 hrs by SRB assay; format: functional, cell-based
MDA-MB-231 = test: Antiproliferative activity against human MDA-MB-231 cells after 72 hrs by SRB assay; format: functional, cell-based
Outline: (§1)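 Cells grown in RPMI-1640 with 2 mM L-glutamine, 25 mM HEPES, 10% FBS, penicillin/streptomycin and amphotericin B. KB-VIN maintained with 100 nM vincristine. Freshly trypsinized cells seeded at 4000–7500 per well, depending on doubling time, together with compounds for 72 h. Fixed in 10% TCA, stained with 0.04% SRB, dye solubilized in 10 mM Tris base, absorbance read at 515 nm.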

KB = test: Antiproliferative activity against human KB cells after 72 hrs by SRB assay; format: functional, cell-based; outline: as §1
[2] = Antiproliferative activity against human KBVIN cells after 72 hrs by SRB assay; format: functional, cell-based; outline: as §1
A549 [3] = test: Cell cycle arrest in human A549 cells assessed as accumulation after 24 hrs by propidium iodide staining based flow cytometry; format: functional
Outline: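 A549 cells seeded at 75 000 per well 24 h before dosing, then treated 24 h at 1× or 3× the IC50 concentration. DMSO and 20 nM combretastatin A-4 served as controls. Floating plus trypsinized cells pooled, fixed in 70% EtOH overnight at –20 °C, stained with propidium iodide 30 min at 37 °C. DNA content analysed by flow cytometry for G2/M population.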

Row | IC50 (A549 [1]; Homo sapiens, A549, 72 h) [µM] | IC50 (MDA-MB-231; mda-mb-231) [µM] | IC50 (KB; kb) [µM] | IC50 (MDA-MB-231; Homo sapiens, MDA-MB-231, 72 h) [µM] | IC50 (KB; Homo sapiens, KB, 72 h) [µM] | IC50 (A549 [1]; a549) [µM] | SMILES | IC50 [2] [µM] | IC50 ([2]; Homo sapiens, KBVIN, 72 h) [µM] | Activity (A549 [3])
1 | 6.17 |  |  | > 40 | 11.5 |  | COc1cc(/C=C2\C(=O)OCC2Cc2ccc3c(c2)OCO3)cc(OC)c1O (stereo not given) |  | 6.78 | 
2 |  | 9.37 | 8.71 |  |  | 5.93 | COc1cc(/C=C2\C(=O)OCC2Cc2ccc3c(c2)OCO3)cc(OC)c1OC(=O)CN(C)C (stereo not given) [listing 2 of 2 here] | 7.06 |  | 
3 |  |  |  | 9.04 | 4.98 | 3.32 | COc1cc(/C=C2\C(=O)OCC2Cc2ccc3c(c2)OCO3)cc(OC(=O)CN(C)C)c1OC (stereo not given) [listing 1 of 3 here] |  | 4.51 | 
4 | 5.72 |  |  | 8.81 | 6.47 |  | Cc1cc(/C=C2\C(=O)OCC2Cc2ccc3c(c2)OCO3)ccc1F (stereo not given) |  | 5.51 | 
5 | 5.5 |  |  | 5.88 | 9.9 |  | COc1cc(/C=C2\C(=O)OCC2Cc2ccc3c(c2)OCO3)cc(OC)c1OC (racemic) |  | 5.51 | Dose-dependent effect
6 | > 40 |  |  | > 40 | > 40 |  | Cc1cc(/C=C2\C(=O)OC\C2=C\c2ccc3c(c2)OCO3)ccc1F |  | > 40 | 
7 | 5.02 | 8.91 | 5.53 |  |  |  | COc1cc(/C=C2\C(=O)OCC2Cc2ccc3c(c2)OCO3)cc(OC(=O)CN(C)C)c1OC (stereo not given) [listing 3 of 3 here] | 5.34 |  | 
8 | 4.32 |  |  | 8.55 | 5.18 |  | COc1cc(/C=C2\C(=O)OCC2Cc2ccc3c(c2)OCO3)cc(O)c1OC (stereo not given) |  | 4.84 | 

Second part, the compound before the results:

Row | SMILES | IC50 (A549 [1]; Homo sapiens, A549, 72 h) [µM] | IC50 (MDA-MB-231; mda-mb-231) [µM] | IC50 (KB; kb) [µM] | IC50 (MDA-MB-231; Homo sapiens, MDA-MB-231, 72 h) [µM] | IC50 (KB; Homo sapiens, KB, 72 h) [µM] | IC50 (A549 [1]; a549) [µM] | IC50 [2] [µM] | IC50 ([2]; Homo sapiens, KBVIN, 72 h) [µM] | Activity (A549 [3])
9 | COc1cc(/C=C2\C(=O)OCC2Cc2ccc3c(c2)OCO3)cc(OC)c1OC(=O)CN(C)C (stereo not given) [listing 1 of 2 here] | 6.15 | 29 | 18.1 |  |  |  | 17.6 |  | 
10 | COc1cc(/C=C2\C(=O)OC\C2=C\c2ccc3c(c2)OCO3)cc(OC(=O)CN(C)C)c1OC | > 40 |  |  | > 40 | > 40 |  |  | > 40 | 
11 | COc1ccc(/C=C\c2cc(OC)c(OC)c(OC)c2)cc1O |  |  |  |  |  |  |  |  | Dose-dependent effect
12 | COc1cc(/C=C2\C(=O)OC\C2=C\c2ccc3c(c2)OCO3)cc(OC)c1OC | 35.2 |  |  | > 40 | 34 |  |  | 28.3 | 
13 | COc1cc(/C=C2\C(=O)OC\C2=C\c2ccc3c(c2)OCO3)cc(OC)c1OC(=O)CN(C)C | > 40 |  |  | > 40 | > 40 |  |  | > 40 | 
14 | COc1cc(/C=C2\C(=O)OCC2Cc2ccc3c(c2)OCO3)cc(OC(=O)CN(C)C)c1OC (stereo not given) [listing 2 of 3 here] |  |  |  |  |  |  |  |  | Dose-dependent effect
15 | COc1cc(/C=C2\C(=O)OCC2Cc2ccc3c(c2)OCO3)cc(OC)c1OC(=O)[C@@H](N)Cc1ccccc1 (stereo not given in full) | 5.97 |  |  | 9.73 | 9.2 |  |  | 7.59 | 
16 | COc1cc(/C=C2\C(=O)OC\C2=C\c2ccc3c(c2)OCO3)cc(OC)c1OC(=O)[C@@H](N)Cc1ccccc1 | > 40 |  |  | > 40 | > 40 |  |  | > 40 | 
17 | COc1cc(/C=C2\C(=O)OCC2Cc2ccc3c(c2)OCO3)cc(OC(=O)[C@@H](N)Cc2ccccc2)c1OC (stereo not given in full) | 4.8 |  |  | 8.8 | 5.4 |  |  | 4.95 | 
18 | COc1cc(/C=C2\C(=O)OC\C2=C\c2ccc3c(c2)OCO3)cc(OC(=O)[C@@H](N)Cc2ccccc2)c1OC | > 40 |  |  | > 40 | > 40 |  |  | > 40 | 
19 | COc1cc(/C=C2\C(=O)OC\C2=C\c2ccc3c(c2)OCO3)cc(O)c1OC | 31.2 |  |  | > 40 | 34 |  |  | 29 | 
20 | COc1cc(/C=C2\C(=O)OC\C2=C\c2ccc3c(c2)OCO3)cc(OC)c1O | > 40 |  |  | > 40 | > 40 |  |  | > 40 | 

Source: ChEMBL document CHEMBL4261556, “Design, Synthesis and Structure-Activity Relationships of (±)-Isochaihulactone Derivatives” (Medchemcomm, 2017)
